Reference: the EternaBench riboswitch data

Tested on: MS2 coat protein
Test: apparent Kd, MS2 coat protein; higher = weaker binding; RNA-MaP array; FMN 200 µM where present
How it was run: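 Green signal from SNAP-549-labelled MS2 coat protein was normalised to red-channel RNA signal and to the median Fmax of control clusters. The protein was titrated from 0.7 or 1.5 nM, doubling to 3 µM, without and then with constant ligand, over designs transcribed by stalled E. coli RNA polymerase on Illumina sequencing-chip clusters, in 100 mM Tris-HCl pH 7.5, 80 mM KCl, 4 mM MgCl2, BSA, DTT, yeast tRNA and Tween-20. The apparent Kd is the median of filtered per-cluster binding-curve fits.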

[1] = designed as: ON switch for flavin mononucleotide, no ligand
[2] = ligand present: flavin mononucleotide, designed as: ON switch for flavin mononucleotide
[3] = designed as: OFF switch for flavin mononucleotide, no ligand
[4] = ligand present: flavin mononucleotide, designed as: OFF switch for flavin mononucleotide

Sequence	apparent Kd [1] [nM]	apparent Kd [2] [nM]	apparent Kd [3] [nM]	apparent Kd [4] [nM]
GCCAUCGUAUGAGGAUAUGGCACCGAACCGGUGCCAGAAGGCAUGUCAAUAGACAUGAGGAUCACCCAUGUGUUAUCGAUGGCA	147	13.1		
GGACGUCACAUUAACAUGAGGAUCACCCAUGUCAAAAGACAUGAGGAUAUGGAUAAUAAUAUAAACCAGAAGGCAUGGACGUCC	526	29.2		
CGUCCACAUGAGGAUCACCCAUGUUAGGAUAUAAACGCCGUAGUCCAAGGACGGGCCUUUAGAAGGAGCGCGGG			13.9	25.6
UGGUACUAGGGAGGAUAUGGGAAGAGACAUGAGGAUCACCCAUGUUUAAGAAUGCCGAGAGGCAACUAGAAGGCCCUAGUACCU	38.8	7.42		
UUGUUGUAUGUAGGAUAUGCAUAUUGUUAUUAUGCAGAAGGACAUGAGGAUCACCCAUGUAUAUUAUUAUUAUAUAUUAUAUAU			27.7	43.9
CACGAGCUAGGAUAUACAUGAGGAUCACCCAUGUAAGUCAUGCGGUCACAUCUGACAGGUAGAAGGAGCGCGUC			39.3	126
UAUAUAUAGUAAGGAUAUGUAAUUAGUUUAUAAACAGAAGGUACUGACAUGAGGAUCACCCAUGUUUUAGUGUGGGCAUGUAGA			87.7	134
GUAGCAUACCGAGGAUAUUCAGGGCGUAAAUAAACAUGAGGAUCACCCAUGUGGCGAAAGCCUAGGGAGAAGGCGGAAUGCUAC	17.1	16.8		
AAUUAUUUACAGAAGGAGUUAAAAGGAGUAUUACUAGGAUAUGUUCACAUGAGGAUCACCCAUGUCAUAUUGGGAUUUAUUUUU			22.5	22.6
UAAGGGUAAUGAGGAUAUAACGGGUGACAUGAGGAUCACCCAUGUGGUUUGUUAUGGUCGAGCCGUUAGAAGGCAUUGUAAGCA			1070	1120
AGGUAACAUGAGGAUCACCCAUGUCAGGAUAUCAGGAAGAUUAGAAUAGAGUAGAGGAUGAGAAGGGACUAUAU			32	30.3
CGUCUGUCAGGAUAUAGUUACGUAGACAUGAGGAUCACCCAUGUGACGUGGGACUAGUGACUAGAAGGGACGAACG			22.3	52.5
GGAAAUUAGCAAGGAUAUCGGCUCACUAUUACUUUAUGCCCUAGGACAUGAGGAUCACCCAUGUACGAGAAGGUGCUAACUACA			28.5	31.1
AAAGCACGAGGAUAUACAUGAGGAUCACCCAUGUAUAACCAAAAAAAAAGAUCCUCAUGUAGAAGGCGUGCAAA			18.9	16.8
CGAUGAGGAGUGAGGAUAUCGUGUUCGAAAGAACGUGAGAAGGCACAUGAGGAUCACCCAUGUGAUCCUUAUCG			28.3	67.9
GCUUGUGAAGGAUAUACUGGCGGCGUGCGCUCGAAGCACGCACAUGAGGAUCACCCAUGUAGAAGGUCAGGCGU			16.3	13.8
AACUCGUCAGGAUAUGCGCGCAGUUACUGCGCUUCGCAAUUGCAGAAGGGACAUGAGGAUCACCCAUGUAGGUC			42	45.4
AAAAUCACAUGAGGAUCACCCAUGUACCGAGUUAAGGCUACAUAGGAUAUGACAAGUAUAGCUUGUCAGAAGGGUGAGUCUCGC	58.2	97.7		
UGAUCGAGAGAUCUUAGAUUCUGGUAGGAUAUACAUUAUGUUUGAUAUACAUGAGGAUCACCCAUGUAGAAGGACUAGAGUCUA			7.34	15.9
CCAUGCGGAUGAGGAUAUUCAUCCAUGAGGAUAGAAGAAGGCGUACAUGAGGAUCACCCAUGUAUACACAUGAGGAUCCCUUAC			462	420
AGAAACUACGAGAAGGACAUAUAAUUCUUCAGAUACAUGAGGAUCACCCAUGUAGGAUAUCGUAGUUUCAGGAUCGUGAGAUCA			5.95	10.3
UUGCCUCAGAACAUGAGGAUCACCCAUGUGCUGCGGGCAACGUAGGAUAUGAUGGCGUGACGCCAUCAGAAGGAUGAUGGUACC	5.92	6.15		
UGAGACCUCACAGGAUAUGCUGGACUUUGUCCAGCAGAAGGGUGAAAACAUGAGGAUCACCCAUGUAUGGUCUCCAAAUUUAAA	187	13.6		
UGUCGGAGCAGAGGAUAUUACAUGAGGAUCACCCAUGUAUAAAGAUCAAGCUGGAAACAGCAAUGUAAGAAGGCUGCUCCGACA			60.4	418

Sequence	apparent Kd [1] [nM]	apparent Kd [2] [nM]	apparent Kd [3] [nM]	apparent Kd [4] [nM]
AAUUUACAUGAGGAUCACCCAUGUCAGGAUAUGGUUUUAUUUUUUUUUUUUUUUGAUUCCAGAAGGGACAGUUA			21.1	19.7
UAUAAAACAUAGGAUAUCGAAAUUAUCAUUUAACGAGAAGGAUGAACAUGAGGAUCACCCAUGUGGUAUCAUGG			392	518
UGAGCGACCACAGGAUAUGCUUGAGAAGACCGAGCAGAAGGGUGGAAGAGCGUGCAGUGACAUGAGGAUCACCCAUGUGGUUGG	173	170		
GCAGCUAAUGCAGGAUAUCAGCACGUGUAGUGCUGAGAAGGGCACAUGAGGAUCACCCAUGUGAUCAAUUAAUCUUAAUGCUGC			17.3	54.5
CGAGCCUAUGUAAGGAUAUCACGAUAAAACCAGCGUGAGAAGGUACAUGAGGAUCACCCAUGUUCACGACUGGC			13.9	14.7
CGAUAACCACAGAAGGCCCGGGACAUGAGGAUCACCCAUGUAGAAAGUGGGAGGAUAUGUGUACGCGGCAUGCUGACCUCGUGA	210	28.6		
CAGCGAAAGUAGAAGGUAUUAAUUAAAUUUAAAUAAGGAUAUACAUGAGGAUCACCCAUGUCCUUCAGCUGGAUAUAUAUUAAU			39.1	29.1
GGAAAUCAUGUAGGAUAUGCAUGGCGAAGCUACGCAGAAGGACAUGAGGAUCACCCAUGUUCUGGCUACCGGAUACGGUGGCAA			20.7	94.3
GGAUGAGCAAUAGGAUAUGCUGGGAUUGAAUGGGUAGAAGGAUUUCUAGUGGGAAAGACAUGAGGAUCACCCAUGUCGCGGCCC	23.8	25.3		
UUUUAACAUGAGGAUCACCCAUGUCGUUCAAAUCAAGGAUAUCAGGCGUGUGCACACGCCUGAGAAGGUGAAUCUC	135	320		
GUACAUGAGCAGAAGGGCAUUUAAUUAGAUUUUUAUGUUGAUCAGAUAUGCAGGAUAUGUUAAACAUGAGGAUCACCCAUGUAC	235	44.2		
UAUAUAUAGUAAGGAUAUGUAAUUAUUUUAUAGACAGAAGGUACUGACAUGAGGAUCACCCAUGUUUUAGUGUGGGCAUGUAGA			85.2	130
CUCCGCGCUGUCAGGAUAUCCAGGGCCUACCGGCCGGAGAAGGGACAUGAGGAUCACCCAUGUUCGGGUUAGCA			15.7	17.6
AAAUUCUGAGGAUAUCGAUGUUUGUACAUGAGGAUCACCCAUGUCCUUUUUAUUUUUUCCCGAGAAGGCAGUGUAU			45	35.3
UAAACGUUCUAGAAGGUGCUUUUGUUAAACAAGCAAGGAUAUAGACAUGAGGAUCACCCAUGUCUUUGAGACAUCGACAUACUU			8.41	9.14
GGUCCAACAUGAGGAUAUGGCACCUUAUUGGUGCCAGAAGGCAUGUCUAUAGACAUGAGGAUCACCCAUGUAAUAAAUUGGACC	689	47.8		
UAAUAUUUAUGAUAUUAUUACAUUAGAAGGCUAUACAUGUGGAUACAUGAGGAUCACCCAUGUAUAGAGGAUAUAGACAUAUAU			357	537
UGUAUGGACAGAGGAUAUACGGCUAGGAGAUACUAGCUACUAUUCCUCACAUGAGGAUCACCCAUGUAGAAGGCUGUCCAUACU			18	145
CUAUCAAGCAAGGAUAUGCAAAUAAUUAUUUAUGCAGAAGGUGCAACAUGAGGAUCACCCAUGUUUCUGGGUUU			57.4	89.6
UCAGUCAUGUAAGGAUAUGCAGCCGUUUCGGCUGCAGAAGGUACUAUAAUUACAUGAGGAUCACCCAUGUUAUAAAAUUUAUAU	52.5	19.9		
CGCGAACAGGCUAACAUGAGGAUCACCCAUGUGGACUCAUGGUAGGAUAUCGGGAAGGAGGAAACCGAGAAGGGCCGGUGAGCC	498	359		
GUGUGAUUAAGAGGAUAUAUACAACAUGAGGAUCACCCAUGUACCCGUGUAGUAGAAGGUUUGUUUUUAUAUAAUAUUAUAUUU	26.5	21.9		
UUGGUUACAUGAGGAUCACCCAUGUCUCAGGCCCUAUUUAGCAGAAGGCCAGCUGGGCUACGGAUGGAGGAUAUGCUUAUGGCC	131	29.6		
AUCGUAACAGGAGGAUAUUACACUCGGUUGGUCCGCUGCGGGUUGAAACAUGAGGAUCACCCAUGUAAGAAGGCCUGUGUGACU			317	103
